Measurements reported in article PMC3159870 (European journal of nuclear medicine and molecular imaging, 2010).
Like-named read-outs stand apart in the source and are kept apart here.

Assays:
plasma free fraction = format: in vitro ADME, human; details: eight subjects
TSPO [1] = assay: in vivo affinity ratio from slope of regression of regional VT/fP; set-up: species or system human; details: VT/fP values in ten brain regions
TSPO [2] = details: monkey brain; cited from earlier work
TSPO [3] = format: in vivo, human
In short: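 Eight healthy volunteers (2 women, 6 men; 32±11 y), each scanned once with each aryloxyanilide radioligand (18F: 170±26 MBq; 11C: 567±84 MBq; i.v. bolus). Dynamic PET on GE Advance. Radial arterial plasma parent separated by radio-HPLC gave the input function. VT fitted from the first 120 min, then divided by per-scan fP. Ten regions; mean ± SD; repeated-measures ANOVA.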

[4] = kinetics of radioligand in plasma and brain after bolus intravenous injection; format: in vivo, human
[5] = radiation exposure; cited from earlier work
TSPO [6] = assay: in vitro affinity for TSPO in human brain tissue; format: binding; details: PBR06 relative to PBR28
TSPO [7] = details: human brain tissue; cited from earlier work
[8] = octanol/phosphate buffer, pH 7.4; cited from earlier work
TSPO [9] = format: binding, human; details: membranes of white blood cells
[10] = mean of ten brain regions, eight subjects, 120 min data

COc1ccc(OC)c(CN(C(=O)C[18F])c2ccccc2Oc2ccccc2)c1 [^18F-PBR06]
plasma free fraction (fP) (plasma free fraction): 2.2±0.6%
95% confidence interval of slope (in vivo affinity ratio) (TSPO [1]): 0.89–1.84
specific binding as part of total uptake (TSPO [2]): greater than 90%
VT (TSPO [3]; Anterior cingulate): 2.05±0.42 ml × cm^−3
VT/fP (TSPO [3]; Anterior cingulate): 97.7±21.5 ml × cm^−3
VT (TSPO [3]; Caudate): 1.72±0.28 ml × cm^−3
VT/fP (TSPO [3]; Caudate): 83.2±20.3 ml × cm^−3
VT (TSPO [3]; Cerebellum): 2.26±0.61 ml × cm^−3
VT/fP (TSPO [3]; Cerebellum): 108.0±33.4 ml × cm^−3
VT (TSPO [3]; Frontal cortex): 2.10±0.40 ml × cm^−3
VT/fP (TSPO [3]; Frontal cortex): 100.3±22.6 ml × cm^−3
VT (TSPO [3]; Medial temporal cortex): 2.05±0.46 ml × cm^−3
VT/fP (TSPO [3]; Medial temporal cortex): 97.7±22.8 ml × cm^−3
VT (TSPO [3]; Occipital cortex): 2.17±0.40 ml × cm^−3
VT/fP (TSPO [3]; Occipital cortex): 104.0±24.3 ml × cm^−3
VT (TSPO [3]; Parietal cortex): 2.10±0.39 ml × cm^−3
VT/fP (TSPO [3]; Parietal cortex): 100.3±20.4 ml × cm^−3
VT (TSPO [3]; Putamen): 1.98±0.36 ml × cm^−3
VT/fP (TSPO [3]; Putamen): 94.8±21.2 ml × cm^−3
VT (TSPO [3]; Temporal cortex): 2.24±0.43 ml × cm^−3
VT/fP (TSPO [3]; Temporal cortex): 107.4±27.7 ml × cm^−3
VT (TSPO [3]; Thalamus): 2.37±0.44 ml × cm^−3
VT/fP (TSPO [3]; Thalamus): 113.6±25.7 ml × cm^−3
VT (TSPO [3]; [10]): 2.1±0.4 ml × cm^−3
VT/fP (TSPO [3]; [10]): 100.7±24.0 ml × cm^−3
time of peak brain uptake of radioactivity ([4]; human brain, after injection): ≤ 5 min
time of peak plasma concentration of total parent radioligand ([4]; human plasma, after injection): ≤ 2 min
peak concentration of brain uptake ([4]; mean of ten regions in eight subjects): 1.2 SUV
peak concentration of brain uptake, range ([4]; range, ten regions in eight subjects): 1.0–1.6 SUV
effective dose [5]: 18.5 µSv/MBq

COc1ccc(OC)c(CN(C(=O)CF)c2ccccc2Oc2ccccc2)c1 [PBR06]
fold higher in vitro affinity than PBR28 (TSPO [6]): 2.5 fold
Ki (TSPO [7]): 1 nM

COc1ccccc1CN(C(C)=O)c1cnccc1Oc1ccccc1 [PBR28]
log D [8]: 3.0
fold lower affinity in non-binders than in the majority (90%) of the population (TSPO [9]): about 50 fold
Ki (TSPO [7]): 2.5 nM
